Only some compounds are listed: those with a hit (about 0.99% of all), similar ones and a draw of the others.
Fam108B counter: mouse Fam108B serine hydrolase inhibitors, primary screen, counter-screen for RBBP9 inhibitor project, biochemical, fluorescence polarization; recombinant Fam108B, FP-Rh probe fluorescence polarization; inhibition, % at 9.51 µM; actives 0.33% (n = 300,000); AID 1947, 2009;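 active means inhibition above the screen mean inhibition plus 3 SD, computed separately per campaign, cut at about 18% in these data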;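 further: inhibitors lower polarization as less probe binds the enzyme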
PME-1 inh: PME-1 inhibitors via competitive probe labeling, primary screen, biochemical, fluorescence polarization, FP-Rh probe, HTS | actives 0.53% (n = 320,000) | inhibition, % at 5.9 µM | Protein phosphatase methylesterase 1 (Homo sapiens), Q9Y570 | recombinant PME-1;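 active means inhibition above the campaign mean of all compounds plus 3 SD, cut at about 26% in these data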;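 further: competitive labeling of PME-1 active site by serine hydrolase directed probe; 0% = PME-1 with DMSO and 100% = wells lacking PME-1 enzyme; inhibitors block probe labeling so polarization falls and inhibition rises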
Target sequence (Q9Y570 whole entry, looked up): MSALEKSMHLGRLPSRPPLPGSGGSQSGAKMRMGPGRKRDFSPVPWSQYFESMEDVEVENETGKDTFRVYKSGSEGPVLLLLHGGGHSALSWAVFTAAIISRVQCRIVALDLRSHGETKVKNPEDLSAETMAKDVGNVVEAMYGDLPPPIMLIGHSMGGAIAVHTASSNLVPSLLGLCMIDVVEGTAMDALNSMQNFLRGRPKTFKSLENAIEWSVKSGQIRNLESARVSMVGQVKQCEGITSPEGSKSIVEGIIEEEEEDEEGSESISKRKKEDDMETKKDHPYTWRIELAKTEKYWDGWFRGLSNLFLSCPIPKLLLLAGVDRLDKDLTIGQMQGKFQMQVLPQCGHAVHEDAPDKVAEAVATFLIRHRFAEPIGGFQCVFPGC
LYPLA2 counter: LYPLA2 inhibitors, primary screen, counter-screen for PME1 inhibitor project, biochemical, fluorescence polarization, FP-Rh probe ABPP; Acyl-protein thioesterase 2 (Homo sapiens), O95372; recombinant LYPLA2; inhibition, % at 5.9 µM; actives 0.38% (n = 320,000);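 active means inhibition above the screen-wide mean plus 3 SD, limit set per campaign, cut at about 26% in these data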;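 further: 0% = LYPLA2 with DMSO and 100% = wells lacking LYPLA2 enzyme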
Target sequence (O95372 whole entry, looked up): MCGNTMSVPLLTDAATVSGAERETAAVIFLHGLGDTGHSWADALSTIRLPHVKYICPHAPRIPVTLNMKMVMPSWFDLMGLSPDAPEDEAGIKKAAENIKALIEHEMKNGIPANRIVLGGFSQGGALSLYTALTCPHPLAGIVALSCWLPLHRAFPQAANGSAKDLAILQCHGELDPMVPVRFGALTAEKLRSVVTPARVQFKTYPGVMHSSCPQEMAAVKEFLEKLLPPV
RBBP9 inh: human RBBP9 inhibitors, primary screen, biochemical, fluorescence polarization, FP-Rh probe, HTS | Serine hydrolase RBBP9 (Homo sapiens), O75884 | recombinant RBBP9 | inhibition, % at 7.94 µM | actives 0.2% (n = 220,000);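 active means inhibition above the campaign mean of all tested compounds plus 3 SD, cut at about 14% in these data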;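 further: plate controls were DMSO wells with RBBP9 for no effect and wells lacking RBBP9 protein for full effect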
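system = RBBP9 protein | input = RBBP9 at 2.5 µM in dispensed solution, before mixing | measured by = fluorescence polarization (mP), excitation 525 nm, emission 598 nm | incubation = enzyme-compound preincubation 30 min, then probe labeling 45 min, 25 °C | buffer or medium = Tris-NaCl-Pluronic buffer, pH 8.0 | compound = single dose 7.94 µM | also added = FP-Rh probe, 375 nM dispensing solution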
LYPLA1 inh: LYPLA1 inhibitors, primary screen, counter-screen for PME1 inhibitor project, biochemical, fluorescence polarization, FP-Rh probe ABPP | Acyl-protein thioesterase 1 (Homo sapiens), O75608 | recombinant LYPLA1 | inhibition, % at 5.9 µM | actives 0.16% (n = 320,000) | AID 2174, 2009;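 active means inhibition above the mean of all tested compounds plus 3 SD, set per campaign, cut at about 14% in these data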;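 further: inhibitors block serine hydrolase probe labeling of LYPLA1 so polarization falls; 0% = enzyme with DMSO and 100% = wells lacking LYPLA1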
Fam108b confirm: mouse Fam108b serine hydrolase inhibitors, confirmation, counter-screen for RBBP9 inhibitor project, biochemical, fluorescence polarization, triplicate. inhibition, % at 9.51 µM. recombinant Fam108b, FP-Rh probe fluorescence polarization. actives 44% (n = 930). AID 1978, 2009. shares compounds with Fam108B counter;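 active means inhibition above a limit from the primary screen, the mean over all compounds plus 3 SD, cut at about 19% in these data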;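 further: 0% = median of active Fam108b wells and 100% = catalytically dead S170A mutant; inhibitors free the probe so polarization falls as inhibition rises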
Fam108b inh: inhibition of mouse Fam108b by HTS hits, late-stage follow-up, biochemical, gel-based ABPP, soluble recombinant form | shares compounds with Fam108B counter | inhibition, % at 20 µM | fluorophosphonate probe | actives 44% (n = 260); in the data active means inhibition above about 40%
* = called active by the depositor; nt = no result given.

SMILES	Fam108B counter	PME-1 inh	LYPLA2 counter	RBBP9 inh	LYPLA1 inh	Fam108b confirm	others
CNC(=S)N/N=C/c1cc(Br)cc(Br)c1O	16	13	5	-10	4	nt
CCn1c(C)nc2cc(C(=O)N/N=C/c3ccc(N4CCOCC4)cc3)ccc21	11	-3	-2	-5	-1	nt
Cc1[nH]c2ccccc2c1/C=N/NC(=O)c1cccc(F)c1	0	11	0	-11	1	nt
COc1ccc(C(=O)NC(=S)N2CCN(C)CC2)cc1Br	47*	-4	-2	-2	-5	2
O=C(Nc1ccc2[nH]c(=S)sc2c1)c1ccccc1	0	-2	7	-13	-3	nt
CCOc1ccc(C2Nc3cccc4cccc(c34)N2)cc1OC	25*	5	-16	4	-9	10
O=C(O)c1cccc(-c2ccc(/C=c3/sc4nc5ccccc5n4c3=O)o2)c1	25*	-11	4	-10	10	9
Oc1cccc2cc3cccc(O)c3c(O)c12	25*	20	-8	8	-22	4	Fam108b inh=55*
CCOC(=O)c1nn(-c2ccc(OC)cc2)c(=O)c2c(N)scc12	0	2	2	13	1	nt
CCCn1nc([N+](=O)[O-])c(C(C#N)c2nc3ccccc3o2)c(Cl)c1=O (stereo not drawn)	29*	27*	18	2	7	14
CC(=O)c1ccc(-c2ccc(/C=C(/Sc3n[nH]c(C)n3)C(=O)O)o2)cc1	11	7	4	1	9	nt
O=[N+]([O-])c1cc(N=Nc2ccc3ccccc3c2)ccc1O	22*	10	15	nt	6	13
Nc1c(C(=O)Nc2ccc(Cl)c(C(=O)O)c2)sc2nc3c(cc12)CCCC3	-2	9	0	nt	2	nt
CCOc1ccc2[nH]c(C(=O)N/N=C/c3ccccc3OC)cc2c1	21*	-1	-11	nt	-3	-14
O=C1c2ccccc2C(=O)c2c([N+](=O)[O-])ccc(O)c21	31*	29*	10	1	8	36*	Fam108b inh=30
COc1ccc(/C=N/NC(=O)c2ccc(O)cc2)cc1CN1CCCc2ccccc21	27*	27*	-4	3	-2	33*
Cc1ccc(NC2CCCN(C(=O)CN3C(=O)CSC3=O)C2)cc1C (stereo not drawn)	2	-5	-1	nt	1	nt
O=c1[nH]c(-[n+]2ccc3ccccc3c2)c(/C=N/N=C(\[O-])c2ccccc2)s1	18*	14	2	nt	3	17
O=C(O)c1cc(N/N=C/c2c(O)ccc3ccccc23)ccc1Cl	19*	31*	4	nt	4	19*
O=C1c2ccccc2C2=Nc3ccccc3SC(c3ccc(Cl)cc3)C12 (stereo not drawn)	14	14	2	-2	-14	nt
O=C(/C=C/c1ccncc1)c1ccc(NC(=O)c2ccccc2F)cc1	-20	-32	-25	-19	-17	nt
CCOc1ccc(OCC)c(NC(=O)Nc2ccc3c(c2)N(C)C(=O)CS3)c1	6	22	-9	1	-10	nt
CC(C)Cc1ccc(CN2CCCC(NC(=O)CSc3nncn3C)C2)cc1 (stereo not drawn)	-3	-2	-1	nt	1	nt
CCCOc1cc(N(CC)CC)ccc1/C=C(/C#N)c1nc2ccc(C)cc2[nH]1	4	15	-17	-10	-9	nt
CCNC(=S)Nc1ccc(Cl)c([N+](=O)[O-])c1	1	2	-7	-11	-9	nt
SMILES	Fam108B counter	PME-1 inh	LYPLA2 counter	RBBP9 inh	LYPLA1 inh	Fam108b confirm	others
CCc1ccc(S(=O)(=O)/N=C2\C=C(Nc3cccc(C(=O)O)c3)C(=O)c3ccccc32)cc1	57*	29*	15	nt	10	78*	Fam108b inh=40*
Cc1ccc2nc(CSc3nc(C)ccc3C#N)[nH]c2c1	42*	4	4	0	-6	40*	Fam108b inh=55*
C/C(=N\NC(=O)c1ccc(=O)[nH]n1)c1cccnc1	0	-3	5	6	-1	nt
C=CCc1cccc2cc(C(=O)Nc3ccccc3C(=O)O)c(=O)oc12	nt	nt	nt	-1	nt	nt
O=C(c1cccc(S(=O)(=O)Nc2ccc(F)cc2)c1)N1CCOCC1	nt	3	3	nt	1	nt
COc1cc(OC)c(NC(=O)C2CCCO2)cc1Cl (stereo not drawn)	18*	7	-4	nt	-1	-3
COc1ccc(NC(=S)N/N=C2\CC(C)(C)Oc3ccc(OC)cc32)cc1	-1	10	1	-12	2	nt
CN1CC(=O)N(CC(=O)Nc2ccc(N3CCOCC3)cc2)C1=O	nt	-1	3	nt	2	nt
Cc1ccc(C(=O)NC(=S)Nc2ccc3c(c2)OCCO3)c(C)c1	26*	5	6	-8	1	-4
Cn1c(C(O)C(O)c2ccccc2)nc2ccccc21 (stereo not drawn)	2	3	4	1	4	nt
CN(c1ccccc1)S(=O)(=O)c1ccc(NC(=O)c2nc(S(C)(=O)=O)ncc2Cl)cc1	32*	47*	-3	nt	-13	24*
Cc1nc(C)n(C(C)CNS(=O)(=O)c2ccc(C)c(C)c2)n1 (stereo not drawn)	10	6	5	nt	2	nt
COc1ccc2c(c1)C(C)=CC(C)(C)N2S(=O)(=O)c1ccc(C)cc1	-3	-6	2	-4	-1	nt
CCCCCNCc1ccc(Cl)cc1	0	4	3	-5	0	nt
O=C(c1ccc(Cn2c(=S)[nH]c3ccc(N4CCOCC4)cc3c2=O)cc1)N1CCN(c2ccc(F)cc2)CC1	8	10	20	3	1	nt
CCCN1CCN(CC(=O)Nc2nnc(C)s2)CC1	-5	6	6	nt	-3	nt
CCN(c1ccccc1)S(=O)(=O)c1ccc(Cl)c(NC(=O)COC(=O)c2cc(O)c3ccccc3c2O)c1	20*	40*	7	3	0	48*
Nc1cc(-c2ccccc2)nn1Cc1ccc(Cl)cc1	1	15	0	1	-1	nt
COc1cc2c(C#N)c(N3CCCC3)nc(N)c2c(N)n1	2	14	1	-6	0	nt
O=C(O)c1ccc2c(c1)C(=O)/C(=C\c1ccco1)C2=O	18*	-33	7	8	-1	13

Bioassay records deposited in PubChem BioAssay by The Scripps Research Institute Molecular Screening Center.
